# This is a sample that favours compounds with a hit; in the whole collection about 4.6% have one here.
# OX1R antag-1: OX1R (HCRTR1) antagonists, primary screen, fluorescence, CHO/OX1R cells, Fluo-8 calcium, orexin A | AID 434989, 2010 | 330,000 compounds, 0.43% hits | Fluo-8 calcium fluorescence | inhibition, % at 5 µM;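 active means inhibition above its plate's threshold, mean inhibition of all tested compounds on the plate plus 3 SD, cut at about 37% in these data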;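 further: 0% = orexin A challenge wells and 100% = SB-334867-A antagonist wells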
# GPR7 antagonist: GPR7 receptor antagonists, primary screen, cell-based, fluorescence, single concentration; Neuropeptides B/W receptor type 1 (Homo sapiens), P48145; GPR7-expressing cells, fluorescence antagonist assay; inhibition, % at 4.4 µM; 290,000 compounds, 1.1% hits; AID 1861, 2009; in the data active means inhibition above about 16%, passing the limit was not always enough;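 further: cells stimulated with the agonist NPW; 0% = agonist with vehicle and 100% = vehicle without agonist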
# Target sequence (P48145 whole entry, looked up): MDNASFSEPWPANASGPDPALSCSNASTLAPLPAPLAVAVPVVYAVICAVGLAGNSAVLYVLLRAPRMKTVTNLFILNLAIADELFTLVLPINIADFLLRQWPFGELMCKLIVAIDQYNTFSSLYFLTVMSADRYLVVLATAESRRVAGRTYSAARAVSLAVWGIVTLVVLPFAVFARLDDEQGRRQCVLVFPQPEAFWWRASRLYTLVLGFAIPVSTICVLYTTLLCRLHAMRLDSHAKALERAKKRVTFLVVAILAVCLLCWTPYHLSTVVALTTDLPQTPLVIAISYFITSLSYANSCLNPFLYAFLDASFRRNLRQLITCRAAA
# TAAR1 agonist: human TAAR1 agonists, primary screen, Fluo-8 calcium fluorescence, CHO RD-HGA16 cells; Trace amine-associated receptor 1 (Homo sapiens), Q96RJ0; vehicle wells 0%, saturating PEA agonist 100%; activation, % at 3 µM; 360,000 compounds, 0.99% hits;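 active means activation above the mean activation of all test compounds in the run plus 3 SD, cut at about 38% in these data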
# Target sequence (Q96RJ0 whole entry, looked up): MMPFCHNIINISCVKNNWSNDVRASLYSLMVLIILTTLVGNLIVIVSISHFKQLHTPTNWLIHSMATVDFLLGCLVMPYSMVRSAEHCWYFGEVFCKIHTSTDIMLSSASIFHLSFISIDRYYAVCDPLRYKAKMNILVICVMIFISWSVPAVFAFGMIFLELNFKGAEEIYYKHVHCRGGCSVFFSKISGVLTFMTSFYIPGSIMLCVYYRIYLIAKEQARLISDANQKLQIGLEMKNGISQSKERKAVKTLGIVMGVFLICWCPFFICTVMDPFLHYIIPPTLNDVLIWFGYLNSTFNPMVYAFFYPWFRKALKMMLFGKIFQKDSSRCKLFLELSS
#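 Test system: RD-HGA16 (CHO) cells co-expressing Gα16 and hTAAR1 / Benchmarks: DMSO vehicle as 0%, PEA at EC100 as 100% / Repeats: no replicates (n 1) / Measure: % activation from peak over basal fluorescence ratio, DMSO-to-PEA scaled / Timing: 17-24 h plating, Fluo-8 75 min 37 °C, 30 min RT / Technique: kinetic Fluo-8 calcium fluorescence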
# TAAR1 antagonist: human TAAR1 antagonists, primary screen, Fluo-8 calcium fluorescence, CHO RD-HGA16 cells; Trace amine-associated receptor 1 (Homo sapiens), Q96RJ0; antagonist; inhibition, % at 3 µM; 360,000 compounds, 1.5% hits;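 active means inhibition above a per-plate cutoff, the mean inhibition of test compounds on that plate plus 3 SD, cut at about 49% in these data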;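 further: 0% = DMSO plus EC80 beta-PEA response and 100% = DMSO alone without agonist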
#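 Material: RD-HGA16 CHO cells with stable hTAAR1 and Gα16; Dosing: single nominal final test compound concentration of 3 µM; Schedule: seeding 17-24 h prior, 75-min 37 °C, 30-min RT dye loading; Detection: kinetic Fluo-8 calcium fluorescence measurement; Measure: % inhibition from peak post-agonist over basal fluorescence ratio; Benchmarks: vehicle and agonist controls.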
# CHO parental Ca: ATP-evoked calcium signal inhibitors, parental CHO, primary screen, counter-screen for OX1R antagonist project, cell-based, fluorescence, Fluo-8 calcium dye; parental CHO-K1, ATP-induced calcium, Fluo-8 fluorescence; inhibition, % at 5.6 µM; 330,000 compounds, 0.63% hits; AID 463079, 2010;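 active means inhibition above that plate's mean sample inhibition plus 3 SD, cut at about 26% in these data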;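 further: 0% = ATP-challenged DMSO wells and 100% = DMSO wells without ATP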
#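 Test system: parental CHO cells; detection: calcium-sensitive Fluo-8 fluorescence; evaluation: percent inhibition of calcium signal; also added: ATP as calcium-mobilizing challenge; repeats: one well per compound; control set: ATP-challenged DMSO wells low, unchallenged DMSO wells high; compound: single nominal dose of 5.6 µM per compound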
# OX1R antag-2: antagonists of human orexin 1 receptor (OX1R); AID 485270, 2010; Orexin/Hypocretin receptor type 1 (Homo sapiens), O43613; OX1R-expressing cells, FRET antagonist read-out; 330,000 compounds, 1.8% hits; inhibition, % at 6.6 µM; in the data active means inhibition mostly above about 38%, no sharp cut-off; inactive means mostly below about 40%;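 further: 0% = agonist challenge alone and 100% = reference antagonist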
# The depositor's hits bear a star; / = no result given.
SMILES,OX1R antag-1,GPR7 antagonist,TAAR1 agonist,TAAR1 antagonist,CHO parental Ca,OX1R antag-2
Cc1c(Cl)cccc1NC(=S)NCc1ccccc1,-12,2,9,-1,-8,8
COC(=O)c1ccccc1NC(=O)CCCn1nc([N+](=O)[O-])c(Br)c1C,4,-2,-1,-5,-17,75*
O=C(c1ccc(Cl)c(S(=O)(=O)N2CCCCCC2)c1)N1CCN(c2ccccn2)CC1,-6,21*,15,33,-13,9
COc1ccc(CCOC(=O)c2ccc(N)c([N+](=O)[O-])c2)cc1,19,-10,18,10,47*,33
O=C(NCCn1cc(SCc2ccccc2)c2ccccc21)c1ccccc1F,-3,-9,1,64*,66*,17
CC(C)OC(=O)/C(=C\c1ccc2c(c1)c1ccccc1n2C)NC(=O)c1ccccc1,15,-7,4,50*,4,35
Cc1ccc(C(C)C)c(OCCN(C)C)c1,-18,-7,7,10,-9,8
C[C@H](CO)N1C[C@H](C)[C@@H](CN(C)C(=O)Nc2ccccc2)Oc2c(NC(=O)Nc3ccc(C(F)(F)F)cc3)cccc2C1=O,-42,/,13,49*,-2,9
COc1cc(C(=O)NC(=S)N(CCc2ccccc2)CCc2ccccc2)cc(OC)c1OC,-18,-13,6,53*,-14,5
CC(C)[C@H](NC(=O)c1ccco1)C(=O)OCc1cc(=O)n2c(n1)sc1ccccc12,-26,-13,11,45,-14,8
CC(C)C[C@H]1CN=C(Nc2ccccc2)N1CCc1cccc(F)c1,87*,/,/,/,50*,8
NC(=O)c1c(NC(=O)c2ccccc2Cl)sc2c1CCC2,-7,-6,-1,-13,-17,34
CC1(C(=O)Nc2ccc(F)c(Cl)c2)Cc2c(-c3ccccc3)ccnc2O1 (stereo unspecified),/,/,-1,2,/,/
NC(=O)c1ccc(NCc2ccco2)c([N+](=O)[O-])c1,-1,-5,5,9,-2,128*
COc1cccc(C(c2nnnn2CCc2ccccc2)N2CCN(c3ccccc3)CC2)c1OC (stereo unspecified),-26,14,15,-21,-3,34
O=C(CNC(=O)c1ccccn1)N=Nc1c(O)[nH]c2ccccc12,5,-12,2,10,3,71*
CCOc1ccc(NC(=NCc2ccc3c(c2)OCO3)SC2CC(=O)N(c3ccc(C(=O)O)cc3)C2=O)cc1 (stereo unspecified),51*,-7,7,-9,38*,27
O=C(O)CNc1nc(NCc2ccc(Cl)cc2)ccc1[N+](=O)[O-],/,/,2,-11,/,/
C=CCn1c(=O)n(CC=C)c(=O)n(CC=C)c1=O,/,/,0,14,/,/
COC(=O)[C@H](CC(C)C)NC(=O)Cn1cnc(C(=O)Nc2ccc(C)c(C)c2)n1,-12,/,1,-13,-16,5
O=C(Nc1ccccc1)Nc1cc([N+](=O)[O-])ccc1F,-1,5,41*,3,-5,16
O=C(Nc1ccc(F)cc1)C(CCc1ccccc1)N1CCN(c2cccc(C(F)(F)F)n2)CC1 (stereo unspecified),/,/,-1,28,/,/
COCCn1c(=O)sc2ccccc2c1=O,-10,4,2,8,0,29
CCN(C(=O)Cn1cnc2cc([N+](=O)[O-])ccc2c1=O)C1CCS(=O)(=O)C1 (stereo unspecified),-14,-14,1,4,-3,63*
O=C(N/N=C/c1ccccn1)c1ccc(Cl)cc1,-4,-17,6,-21,0,22
SMILES,OX1R antag-1,GPR7 antagonist,TAAR1 agonist,TAAR1 antagonist,CHO parental Ca,OX1R antag-2
Cc1cccc(C)c1N1C(=O)c2ccccc2NC(=O)C1C(=O)Nc1ccc(N2CCOCC2)cc1 (stereo unspecified),/,/,4,-11,/,/
CCc1nc2ccc(C(=O)Nc3cccc(OCC(=O)N(C)C)c3)cn2c1N(CC)CCOC,/,/,9,2,/,/
C/C(=N\NC(=O)c1nnn(-c2nonc2N)c1CSc1ccc(C)cc1)c1cccnc1,/,/,10,37,/,/
O=[N+]([O-])c1ccc(Nc2ccccc2O)c2nonc12,/,-12,4,-8,/,/
COCc1c(C(=O)NCC2COc3ccccc3O2)oc2ccccc12 (stereo unspecified),7,/,-1,-7,-26,68*
CCOC(=O)c1nn(-c2cc(C(=O)OC)cc(C(=O)OC)c2)cc1O,0,-10,4,7,-5,3
O=C(c1cccnc1)N(Cc1ccccc1)C(c1ccccc1)c1nc2ccccc2[nH]1 (stereo unspecified),/,/,6,22,/,/
O=C(/C=C/c1ccccc1)NC(=S)Nc1ccc(N2CCOCC2)cc1,-16,7,6,54*,-21,25
O=C1NC(=Nc2ccccc2Cl)S/C1=C\c1cc([N+](=O)[O-])ccc1O,7,-10,12,27,14,72*
NC(=O)N/N=C/c1ccc([N+](=O)[O-])o1,-3,/,2,-13,4,66*
COc1ccc(-n2c(O)c(/C=N/NS(=O)(=O)c3ccc(C)c([N+](=O)[O-])c3)c3ccccc3c2=O)cc1OC,-15,-12,42*,38,-15,20
Cc1ccc(CC(=O)NCC(c2ccco2)N(C)C)cc1C (stereo unspecified),-9,6,0,17,-22,11
Oc1ccc2ccccc2c1C=Nc1ccc(N2CCOCC2)cc1,5,-5,21,25,-5,51*
O=[N+]([O-])c1sccc1CS(=O)(=O)c1ccccc1,-1,-1,0,8,-22,51*
O=[N+]([O-])c1ccc(N2CCOCC2)cn1,-16,-3,2,13,-3,40*
CN(C(=O)CSc1nnnn1-c1ccccc1)C1CCS(=O)(=O)C1 (stereo unspecified),-14,19*,1,-18,-1,10
CC(C)CNC(=O)C1(C)CCCN1C(=O)c1ccc2c(c1)CCO2 (stereo unspecified),/,/,1,-11,/,/
CC(=O)N1CCC(N(CCCOC(C)C)S(=O)(=O)c2ccc([N+](=O)[O-])cc2)CC1,-36,-7,-1,-20,-8,46*
COc1ccc(N2CCN(C(=O)Cc3csc(NC(=O)Nc4ccccc4OC)n3)CC2)cc1,-27,/,12,50*,-17,4
CC(=O)NCC1COc2ccccc2O1 (stereo unspecified),-16,-13,4,9,-10,2
